Bioassay records as filed in PubChem.
DAGLB inh: blocks human DAGLB lipase activity | Q8NCG7 | HEK293T DAGLB membrane lysate, EnzChek fluorogenic substrate | inhibition, % at 5.17 µM | 340,000 compounds, 0.059% hits; in the data active = inhibition above about 34%;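 note: 0% = enzyme with vehicle and 100% = wells lacking enzyme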
HGIII-sPLA2 inh: Inhibits HGIII-sPLA2 liposome hydrolysis, primary screen; Q9NZ20; QFRET BODIPY PC-A2 liposome hydrolysis, fluorescence; inhibition, % at 12.2 µM; 370,000 compounds, 0.56% hits; AID 743126;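 active = inhibition above mean plus 3 SD of compounds lying within the high and low control bounds, cut at about 19% in these data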;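 note: 0% = median of test compound wells and 100% = no enzyme DMSO wells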
PLCg1 inh: blocks human PLC-gamma1 enzyme activity | P19174 | purified PLC-gamma1, fluorogenic substrate, fluorescence | inhibition, % at 12.2 µM | 370,000 compounds, 0.84% hits; in the data active = inhibition above about 9.5%
Tb MetRS inh: blocks T. brucei methionyl-tRNA synthetase activity | purified T. brucei MetRS, ATP depletion, Kinase-Glo luminescence | inhibition, % at 11.9 µM | 360,000 compounds, 0.4% hits | AID 624268;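 active = inhibition above a per-plate cutoff of the control wells' mean inhibition plus 3 SD, cut at about 5.5% in these data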;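 note: 0% = DMSO wells median and 100% = median of wells with control inhibitor compound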
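assay system = parasite MetRS enzyme | timing = 15 min preincubation, 2 h reaction, all 25 °C | evaluation = percent inhibition relative to median high and low control wells | medium = HEPES buffer containing pyrophosphatase, BSA, spermine, DTT | compound = single dose, 11.9 µM final nominal, 0.9% final DMSO | detection = Kinase-Glo luminescence, ATP depletion format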
PLC-beta3 inh: blocks human PLC-beta3 enzyme activity; AID 720704; 370,000 compounds, 0.18% hits; Purified PLC-beta3, fluorogenic substrate, fluorescence; inhibition, % at 12.2 µM;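 note: 0% = median of compound wells on plate and 100% = full blocker control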
PLCgamma1 ctr: inhibits human PLC-gamma1 in PLC-beta3 counter-screen; shares compounds with PLCg1 inh; purified PLC-gamma1, fluorogenic substrate, fluorescence; inhibition, % at 12.3 µM; 3,300 compounds, 3.1% hits; in the data active = inhibition above about 9.5%
PLCb3 confirm: human PLC-beta3 inhibition, confirmation; shares compounds with PLCg1 inh; purified PLC-beta3, fluorogenic substrate fluorescence; inhibition, % at 12.3 µM; 3,300 compounds, 1% hits; AID 743261
Starred values were filed as active, the others as inactive. An excerpt weighted towards active compounds, which were near 1.9% of everything screened. Cut-off read from the data, not from the text of the source, unless noted: active = inhibition above about 11%; inactive = the rest.

CCOc1cccc(CN2CCC(n3nccc3NC(=O)c3ccc4c(c3)OCO4)CC2)c1 was read as DAGLB inh -0.3, HGIII-sPLA2 inh -14.1, PLCg1 inh 10.2*, Tb MetRS inh 0.1, PLC-beta3 inh -3.5, PLCgamma1 ctr 0.6 and PLCb3 confirm 3.2.
For COC(C(=O)NNS(=O)(=O)c1ccc([N+](=O)[O-])cc1)c1ccccc1 (stereo not given) the results were DAGLB inh 2.4, HGIII-sPLA2 inh 8.5, PLCg1 inh 12.5*, Tb MetRS inh -0.4, PLC-beta3 inh 7.2, PLCgamma1 ctr -4.6 and PLCb3 confirm -1.3.
For COc1ccc(CNC(=O)C2(C)Cc3c(-c4cccc(C(N)=O)c4)ccnc3O2)cc1OC (stereo not given) the results were HGIII-sPLA2 inh 0.2, PLCg1 inh 10.3*, Tb MetRS inh -0.2, PLC-beta3 inh 3.4, PLCgamma1 ctr -4.0 and PLCb3 confirm -2.3.
Screening CC(C)NC(=O)C1(C)CCCN1Cc1ccccc1C#N (stereo not given) returned HGIII-sPLA2 inh 1.0, PLCg1 inh 10.9*, Tb MetRS inh -0.2, PLC-beta3 inh 8.4, PLCgamma1 ctr -6.1 and PLCb3 confirm -2.4.
Screening CCO[C@H]1OC(C(=O)N2CCN(C)CC2)=C[C@@H](c2ccc3c(c2)OCO3)[C@@H]1CCCO returned DAGLB inh -2.7, HGIII-sPLA2 inh 0.9, PLCg1 inh 7.0, Tb MetRS inh -0.4, PLC-beta3 inh 19.7*, PLCgamma1 ctr -4.4 and PLCb3 confirm 1.0.
C=CCN1CC(COCc2ccccc2)OCCS1(=O)=O (stereo not given) was read as HGIII-sPLA2 inh -1.3, PLCg1 inh -1.8 and PLC-beta3 inh -2.1.
Screening COc1cccc(NC(=O)NC2CCCCN(Cc3ccccc3C)C2=O)c1 (stereo not given) returned HGIII-sPLA2 inh -6.7, PLCg1 inh 4.6 and PLC-beta3 inh -0.3.
Screening CC(=O)OCCCN1c2ccccc2Nc2nnc(-c3ccccc3)cc21 returned DAGLB inh -2.7, HGIII-sPLA2 inh -11.0, PLCg1 inh 8.4, Tb MetRS inh -0.7, PLC-beta3 inh 14.3*, PLCgamma1 ctr -4.6 and PLCb3 confirm -0.5.
O=C(N[C@H](C(=O)N1CCC[C@H]1C(=O)NCCc1ccccc1Cl)c1ccccc1)C1CCCC1 was read as HGIII-sPLA2 inh 10.0, PLCg1 inh 5.3 and PLC-beta3 inh 3.9.
O=C(NNC(=S)NC(=O)c1ccco1)c1ccc(NC(=O)c2ccccc2)cc1 was read as DAGLB inh 2.3, HGIII-sPLA2 inh 16.4, PLCg1 inh 3.1, Tb MetRS inh 0.0 and PLC-beta3 inh -2.6.
Screening CCOC(=O)C1CSCCS(=O)(=O)N1Cc1ccc(F)cc1 (stereo not given) returned HGIII-sPLA2 inh 5.2, PLCg1 inh 3.0 and PLC-beta3 inh 4.4.
C[C@]12CCC(=O)C=C1CC[C@@H]1[C@@H]2[C@@H](O)C[C@@]2(C)[C@H]1CC[C@]2(O)C(=O)CO was read as DAGLB inh 1.9, HGIII-sPLA2 inh -0.6, PLCg1 inh -0.2, Tb MetRS inh -0.1 and PLC-beta3 inh 1.4.
Screening Cc1ccc(CNC(=O)C(=O)NCC(c2ccco2)N2CCOCC2)cc1 (stereo not given) returned DAGLB inh -4.6, HGIII-sPLA2 inh -5.8, PLCg1 inh 0.4, Tb MetRS inh -1.0 and PLC-beta3 inh 1.2.
CC(C)c1ccc(NC(=O)OC2CCC23CCC(c2ccccc2)CC3)cc1 (stereo not given) was read as HGIII-sPLA2 inh 0.1, PLCg1 inh -2.5 and PLC-beta3 inh -0.2.
For O=C(NNC(=O)c1ccccc1)C(=O)N1CCCCC1 the results were DAGLB inh -3.7, HGIII-sPLA2 inh 1.0, PLCg1 inh 1.5, Tb MetRS inh 0.7 and PLC-beta3 inh 3.8.
For CCn1cc(CN2CCC(n3nccc3NC(=O)CCc3ccccc3)CC2)cn1 the results were DAGLB inh 1.4, HGIII-sPLA2 inh -0.9, PLCg1 inh 3.0, Tb MetRS inh -0.1 and PLC-beta3 inh -11.7.
For Cc1cc(N)n(-c2ccc([N+](=O)[O-])cc2)n1 the results were DAGLB inh -1.4, HGIII-sPLA2 inh 3.4, PLCg1 inh 11.7*, Tb MetRS inh -1.1, PLC-beta3 inh 1.1, PLCgamma1 ctr 8.2 and PLCb3 confirm 5.4.
COc1cc2c(c(O)c1OC)C(=O)C(OC)CCC2 (stereo not given) was read as DAGLB inh -1.1, HGIII-sPLA2 inh 2.4, PLCg1 inh 4.4, Tb MetRS inh -0.4, PLC-beta3 inh 11.6*, PLCgamma1 ctr -2.9 and PLCb3 confirm 0.3.
